In general, EC50 refers to the concentration needed to bring the measured effect to its halfway point.

Series [1] can be described thus: Antioxidant activity assessed as DPPH radical scavenging activity incubated for 35 mins under dark condition. It is filed as functional. In a few lines:
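DMSO stocks (100 mM) added to freshly prepared 0.2 mM DPPH in methanol, two-fold serially diluted, kept dark 35 min, absorbance read at 517 nm. Background absorbance from a parallel methanol-only (no DPPH) plate subtracted. Scavenging % = 100 × (Acontrol−Asample)/Acontrol; n = 3; ascorbic acid positive control.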
A general note: Loss of DPPH colour is used to gauge radical scavenging.

The nature of series [2]: Immunomodulatory activity in IL-17A Katushka/IL-10eGFP/Foxp3RFP reporter mouse cell trace violet-labelled CD4+ T cell derived TGF-beta1/IL-6/IL-23-polarized Th17 cells assessed as increase in IL-10 positive cell population at 5 to 20 uM measured after 3 days by flow cytomtery relative to control. Particulars: dose 5-20 µM; time 3 day. It is filed as functional. In a few lines: (§1)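 Naïve CD4+ T cells from spleen and lymph nodes of 2 triple reporter mice, CellTrace Violet-labelled, polarized in Click's medium with 5% FBS, anti-CD3/anti-CD28, anti-IFNγ, anti-IL-4, IL-23, IL-6 and TGF-β1. Compound or DMSO added after 1–3 days, cultured 3 more days; flow cytometry on viable CD4+ cells (IL-17A Katushka, IL-10 eGFP). Fold change vs DMSO; n = 4.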

The nature of series [3]: Immunomodulatory activity in IL-17A Katushka/IL-10eGFP/Foxp3RFP reporter mouse cell trace violet-labelled CD4+ T cell derived TGF-beta1/IL-6/IL-23-polarized Th17 cells assessed as increase in IL-10/IL-17 positive cell population at 5 to 20 uM measured after 3 days by flow cytomtery relative to control. It is filed as functional. Particulars: dose 5-20 µM; time 3 day. An outline of the steps:
as §1

Series [4] in a line: Increase in IL-17A Katushka/IL-10eGFP/Foxp3RFP reporter mouse cell trace violet-labelled CD4+ T cell derived TGF-beta1/IL-6/IL-23-polarized Th17 cell proliferation at 10 to 20 uM measured after 3 days by flow cytomtery. It is filed as toxicity, cell-based. The following applies: th17, 72 h, dose 10-20 µM, time 3 day. In a few lines:
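Same Th17-polarized, CellTrace Violet-labelled reporter-mouse CD4+ T cells; compound or DMSO added after 1–3 days, then 3 more days culture. Proliferation by flow cytometry as percentage of viable CD4+ cells having undergone 7 or more divisions (CellTrace Violet dilution); n = 4.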

The target in series [5] is T1, Aryl hydrocarbon receptor (Homo sapiens, UniProt P35869).
T1 sequence (P35869 whole entry): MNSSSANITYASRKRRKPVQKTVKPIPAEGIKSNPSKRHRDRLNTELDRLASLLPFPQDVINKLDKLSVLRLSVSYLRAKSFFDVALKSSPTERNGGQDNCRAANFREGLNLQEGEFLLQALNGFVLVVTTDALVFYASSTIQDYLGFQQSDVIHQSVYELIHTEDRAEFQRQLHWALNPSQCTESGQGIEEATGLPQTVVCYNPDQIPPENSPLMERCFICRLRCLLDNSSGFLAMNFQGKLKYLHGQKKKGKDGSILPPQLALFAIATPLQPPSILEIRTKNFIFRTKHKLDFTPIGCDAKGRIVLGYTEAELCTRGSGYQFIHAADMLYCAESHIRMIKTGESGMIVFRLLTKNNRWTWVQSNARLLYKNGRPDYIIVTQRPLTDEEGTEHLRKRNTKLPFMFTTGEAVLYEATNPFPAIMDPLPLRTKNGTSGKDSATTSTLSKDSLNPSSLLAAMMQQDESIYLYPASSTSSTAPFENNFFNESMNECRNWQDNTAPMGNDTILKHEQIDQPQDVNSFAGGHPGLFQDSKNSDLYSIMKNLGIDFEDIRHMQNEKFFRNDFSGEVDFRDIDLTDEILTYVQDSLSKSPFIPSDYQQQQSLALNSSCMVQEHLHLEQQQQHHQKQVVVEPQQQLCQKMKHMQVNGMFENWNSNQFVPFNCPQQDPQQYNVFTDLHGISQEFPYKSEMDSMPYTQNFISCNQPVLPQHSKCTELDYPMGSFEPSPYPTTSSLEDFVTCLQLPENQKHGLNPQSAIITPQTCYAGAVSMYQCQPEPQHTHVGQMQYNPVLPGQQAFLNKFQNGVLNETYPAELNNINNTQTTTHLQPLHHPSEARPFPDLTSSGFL
The series can be described thus: Agonist activity at AhR in human HT29-Lucia AhR cells measured after 24 hrs by Quanti-luc gold luminescence assay. The format is cell-based. The following applies: DDE = dose-dependent effect. In a few lines: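 HT29-Lucia AhR reporter cells seeded ~50,000 cells/well; ligand or DMSO vehicle added (ITE positive control, unstimulated negative control) for 24 h. Secreted Lucia luciferase in supernatant detected with QUANTI-Luc Gold luminescence. Triplicate; expressed as fold-change relative to DMSO-treated cells.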

The test system of series [6] is Th17. Description: Immunomodulatory activity in IL-17A Katushka/IL-10eGFP/Foxp3RFP reporter mouse cell trace violet-labelled CD4+ T cell derived TGF-beta1/IL-6/IL-23-polarized Th17 cells assessed as increase in IL-17 positive cell population at 5 to 20 uM measured after 3 days by flow cytomtery. It is filed as functional, cell-based. The following applies: dose 5-20 µM, time 3.0 day. In a few lines:
as §1

In series [7] the test system is Th17. The series can be described thus: Immunomodulatory activity in IL-17A Katushka/IL-10eGFP/Foxp3RFP reporter mouse cell trace violet-labelled CD4+ T cell derived TGF-beta1/IL-6/IL-23-polarized Th17 cells assessed as increase in IL-10/IL-17 positive cell population at 5 to 20 uM measured after 3 days by flow cytomtery. It is filed as functional, cell-based. The following applies: dose 5-20 µM, time 3.0 day. In a few lines:
as §1

The source made the active and inactive calls. The calls are words filed in the database; no cut-off is given here.

Take `O=c1[nH]c(=O)c2nc(-c3ccc(O)cc3)c(=O)n(C[C@H](O)[C@H](O)[C@H](O)CO)c2[nH]1`: the outcome in series [1] was Active.

As for `O=c1[nH]c(=O)c2nc(-c3c[nH]c4ccccc34)c(=O)n(C[C@H](O)[C@H](O)[C@H](O)CO)c2[nH]1`, the 50% effective concentration (EC50) in series [1] is 32 µM. Further, the “fold change (FC)” value in series [2] and in series [3] was 2 in each case. The Activity result in series [4] is reported as “Non-Toxic”; in series [5], “Dde”.

As for `O=c1[nH]c(=O)c2nc(-c3ccccc3)c(=O)n(C[C@H](O)[C@H](O)[C@H](O)CO)c2[nH]1`, the result in series [1] was Active.

In the case of `O=C1O[C@H]([C@@H](O)CO)C(O)=C1O` [ASCORBIC ACID], the EC50 in series [1] was found to be 30 µM. Further, the result in series [6] and in series [7] was Active.
